Assay results taken from ChEMBL document CHEMBL1122629, “Potent and selective antagonists of the antidiuretic responses to arginine-vasopressin based on modifications of [1-(beta-mercapto-beta,beta-pentamethylenepropionic acid),2-D-isoleucine,4- valine]arginine-vasopressin at position 4” (J Med Chem, 1984).
*1 amine or outer side, *2 acyl side, *3 side chain or, on linkers, in order; H or OH if unused. Where a SMILES comes first, the peptide text is derived from it. Bridges are numbered along the chain shown (N, C = ends). [ ]: non-standard residue; d: D form. X1 = O=C(CC1(S[*:2])CCCCC1)[*:1]; Orn = NCCC[C@H](N)C(=O)O

How the values were obtained:
[1] = Ratio of anti-vasopressor ED50 to antiantidiuretic ED50; type: functional, Urine
Outline: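 Ratio of antivasopressor ED to antiantidiuretic ED. Each ED is the dose (nmol/kg) that lowers the response to 2x units of agonist to that of 1x unit before antagonist. Measured in rats: vasopressor assay in phenoxybenzamine-treated, urethane-anaesthetised animals; antidiuretic assay under ethanol anaesthesia.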

Rattus norvegicus [2] = species: Rattus norvegicus; assay: Anti-oxytocic activity on isolated rat uterus in absence of Mg2+. pA2 value is negative logarithm of effective dose (ED); type: functional; conditions: read-out: pA2 (converted)
Outline: (§1)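 Isolated rat uterus, with USP posterior pituitary reference standard as agonist. Antagonism expressed as pA2.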

Rattus norvegicus [3] = species: Rattus norvegicus; assay: Anti-oxytocic activity on isolated rat uterus in presence of 0.5 mM of Mg2+. pA2 value is negative logarithm of effective dose (ED); type: functional; conditions: read-out: pA2 (converted); outline: as §1
Rattus norvegicus [4] = species: Rattus norvegicus; assay: Antidiuretic activity in rats and pA2 value is negative logarithm of effective dose (ED); type: functional, organism-based; conditions: Urine, read-out: pA2 (converted)
Outline: (§2)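 Antidiuretic assay in rats under ethanol anaesthesia against the USP posterior pituitary reference standard. Standard given 20 min after antagonist, or 10 min for analogues lacking agonism. Each peptide given at a high and a low dose. ED is the dose (nmol/kg) that cuts the response to 2x units of agonist to the response to 1x unit given before antagonist. […] Means ± SE, n assays.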

Rattus norvegicus [5] = assay: Evaluated in vivo for logarithm effective dose (ED); type: functional, organism-based
Rattus norvegicus [6] = assay: In vivo antidiuretic activity in rat measured as dose that reduced the response seen with 2x units of agonist to equal the response seen with 1x unit of agonist administered before antagonist; type: functional, Urine; outline: as §2
Rattus norvegicus [7] = assay: In vivo anti-vasopressor activity in phenoxybenzamine-treated rats under urethane anesthesia is measured as effective dose; type: functional
Outline: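 Intravenous vasopressor assay in phenoxybenzamine-treated rats under urethane anaesthesia, agonist USP posterior pituitary reference standard. ED is the dose (nmol/kg) that reduces the response to 2x units of agonist to that of 1x unit given before antagonist. […] Means ± SE, number of assays given.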

Rattus norvegicus [8] = species: Rattus norvegicus; assay: Anti-oxytocic activity in rat uterus and effective dose (ED) was reported.; type: functional
Outline: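 Rat uterus in situ, with synthetic oxytocin as agonist. ED is the dose (nmol/kg) that lowers the response to 2x units of agonist to that of 1x unit given before antagonist.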

Structure (SMILES) | Ratio [1] | Kb (Rattus norvegicus [2]) | Kb (Rattus norvegicus [3]) | Kb (Rattus norvegicus [4]) | in vivo pA2 effective dose (as concentration) (Rattus norvegicus [5]) | ED (Rattus norvegicus [6]) | ED (Rattus norvegicus [7]) | ED (Rattus norvegicus [8])
CC[C@@H](C)[C@H]1NC(=O)CC2(CCCCC2)SSC[C@@H](C(=O)N2CCC[C@H]2C(=O)N[C@@H](CCCN=C(N)N)C(=O)NCC(N)=O)NC(=O)[C@H](CC(N)=O)NC(=O)[C@H](C(C)C)NC(=O)[C@H](Cc2ccccc2)NC1=O | 12 |  |  |  |  |  |  | 
CC[C@@H](C)[C@H]1NC(=O)CC2(CCCCC2)SSC[C@@H](C(=O)N2CCC[C@H]2C(=O)N[C@@H](CCCN=C(N)N)C(=O)NCC(N)=O)NC(=O)[C@H](CC(N)=O)NC(=O)[C@H](Cc2ccccc2)NC(=O)[C@H](Cc2ccccc2)NC1=O |  | 74.1 nM | 120 nM |  |  |  |  | 
CC[C@@H](C)[C@H]1NC(=O)CC2(CCCCC2)SSC[C@@H](C(=O)N2CCC[C@H]2C(=O)N[C@@H](CCCN=C(N)N)C(=O)NCC(N)=O)NC(=O)[C@H](CC(N)=O)NC(=O)[C@H](CC2CCCCC2)NC(=O)[C@H](Cc2ccccc2)NC1=O [listing 1 of 2 here] |  | 36.3 nM | 81.3 nM | 229 nM | 0.275 µM |  |  | 
CC[C@@H](C)[C@H]1NC(=O)CC2(CCCCC2)SSC[C@@H](C(=O)N2CCC[C@H]2C(=O)N[C@@H](CCCN=C(N)N)C(=O)NCC(N)=O)NC(=O)[C@H](CC(N)=O)NC(=O)[C@H](CC2CCCCC2)NC(=O)[C@H](Cc2ccccc2)NC1=O [listing 2 of 2 here] | 1.2 |  |  |  |  | 15.6 nmol/kg | 19.1 nmol/kg | 
CC[C@@H](C)[C@H]1NC(=O)CC2(CCCCC2)SSC[C@@H](C(=O)N2CCC[C@H]2C(=O)N[C@@H](CCCN=C(N)N)C(=O)NCC(N)=O)NC(=O)[C@H](CC(N)=O)NC(=O)[C@H](CO)NC(=O)[C@H](Cc2ccccc2)NC1=O [listing 1 of 2 here] |  | 52.5 nM | 151 nM | 55 nM | 0.617 µM |  |  | 
CC[C@@H](C)[C@H]1NC(=O)CC2(CCCCC2)SSC[C@@H](C(=O)N2CCC[C@H]2C(=O)N[C@@H](CCCN=C(N)N)C(=O)NCC(N)=O)NC(=O)[C@H](CC(N)=O)NC(=O)[C@H](CO)NC(=O)[C@H](Cc2ccccc2)NC1=O [listing 2 of 2 here] | 10 |  |  |  |  | 4.6 nmol/kg | 45 nmol/kg | 
CC[C@@H](C)[C@H]1NC(=O)CC2(CCCCC2)SSC[C@@H](C(=O)N2CCC[C@H]2C(=O)N[C@@H](CCCN=C(N)N)C(=O)NCC(N)=O)NC(=O)[C@H](CC(N)=O)NC(=O)[C@H](CCCCN)NC(=O)[C@H](Cc2ccccc2)NC1=O [listing 1 of 2 here] |  | 79.4 nM | 251 nM | 174 nM |  |  |  | 
CC[C@@H](C)[C@H]1NC(=O)CC2(CCCCC2)SSC[C@@H](C(=O)N2CCC[C@H]2C(=O)N[C@@H](CCCN=C(N)N)C(=O)NCC(N)=O)NC(=O)[C@H](CC(N)=O)NC(=O)[C@H](CCCCN)NC(=O)[C@H](Cc2ccccc2)NC1=O [listing 2 of 2 here] |  |  |  |  |  | 11.9 nmol/kg |  | 
CC[C@@H](C)[C@H]1NC(=O)CC2(CCCCC2)SSC[C@@H](C(=O)N2CCC[C@H]2C(=O)N[C@@H](CCCN=C(N)N)C(=O)NCC(N)=O)NC(=O)[C@H](CC(N)=O)NC(=O)[C@H]([C@@H](C)CC)NC(=O)[C@H](Cc2ccccc2)NC1=O | 39 |  |  |  |  | 0.67 nmol/kg | 26 nmol/kg | 9.4 nmol/kg
CC[C@@H](C)[C@H]1NC(=O)CC2(CCCCC2)SSC[C@@H](C(=O)N2CCC[C@H]2C(=O)N[C@@H](CCCN=C(N)N)C(=O)NCC(N)=O)NC(=O)[C@H](CC(N)=O)NC(=O)[C@H](CC(C)C)NC(=O)[C@H](Cc2ccccc2)NC1=O [listing 1 of 2 here] |  | 14.5 nM | 26.9 nM | 158 nM | 0.178 µM |  |  | 
CC[C@@H](C)[C@H]1NC(=O)CC2(CCCCC2)SSC[C@@H](C(=O)N2CCC[C@H]2C(=O)N[C@@H](CCCN=C(N)N)C(=O)NCC(N)=O)NC(=O)[C@H](CC(N)=O)NC(=O)[C@H](CC(C)C)NC(=O)[C@H](Cc2ccccc2)NC1=O [listing 2 of 2 here] | 1.1 |  |  |  |  | 11 nmol/kg | 12.4 nmol/kg | 
NCCC[C@@H]1NC(=O)[C@H](Cc2ccccc2)NC(=O)[C@@H](Cc2ccccc2)NC(=O)CC2(CCCCC2)SSC[C@@H](C(=O)N2CCC[C@H]2C(=O)N[C@@H](CCCN=C(N)N)C(=O)NCC(N)=O)NC(=O)[C@H](CC(N)=O)NC1=O ([dF]F[Orn]NCPRG-NH2; linker N-5 via X1) [listing 1 of 2 here] |  | 18.6 nM | 20 nM | 316 nM | 0.0269 µM |  |  | 
NCCC[C@@H]1NC(=O)[C@H](Cc2ccccc2)NC(=O)[C@@H](Cc2ccccc2)NC(=O)CC2(CCCCC2)SSC[C@@H](C(=O)N2CCC[C@H]2C(=O)N[C@@H](CCCN=C(N)N)C(=O)NCC(N)=O)NC(=O)[C@H](CC(N)=O)NC1=O ([dF]F[Orn]NCPRG-NH2; linker N-5 via X1) [listing 2 of 2 here] | 0.09 |  |  |  |  | 21.3 nmol/kg | 1.9 nmol/kg | 
